Common to all, as to assay type: functional, organism-based
The test system of test [1] is Aspergillus fumigatus. Kind of test: Antifungal activity against Aspergillus fumigatus ATCC 90906 at 30 degC after 68 to 72 hrs.
Test [2] has as its system Candida albicans. Briefly: Antifungal activity against Candida albicans ATCC 90028 at 37 degC after 18 to 24 hrs.
Test [3] concerns Fusarium verticillioides. Briefly: Antifungal activity against Fusarium verticillioides up to 1 mg/mL by disk assay. The essentials:
(§1)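 Disk diffusion assay run as described by Alam et al., with captan as positive control; compounds tested up to 1mg/mL.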

Test [4] concerns Aspergillus flavus. Briefly: Antifungal activity against Aspergillus flavus up to 1 mg/mL by disk assay. In outline: as §1
The subject of test [5] is Mycobacterium intracellulare. Kind of test: Antimycobacterial activity against Mycobacterium intracellular ATCC 23068 at 37 degC after 68 to 72 hrs. The essentials:
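Modified Franzblau microdilution. Samples in DMSO, serially diluted in 20% DMSO/saline, tested in duplicate. Inoculum in Middlebrook 7H9 broth with OADC and 5% Alamar Blue, pH 7.3. Incubated at 37 °C, 10% CO2, 68–72 h. Fluorescence read at 544ex/590em before and after incubation. IC50 from percent growth versus concentration; MIC is the lowest concentration with no detectable growth. Ciprofloxacin control.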

Test [6] has as its system Cryptococcus neoformans. Kind of test: Antifungal activity against Cryptococcus neoformans ATCC 90113 at 30 degC after 68 to 72 hrs.
The test system of test [7] is Candida albicans. Briefly: Antifungal activity against Candida albicans ATCC 90028 up to 50 ug/mL after 18 to 24 hrs at 37 degC.

SMILES strings stand for the structures. Values after ≈ are worked out from the molar mass of the structure shown. Active and inactive are the calls of the source. The rule behind the calls is not given here.

The compound `C[C@@H]1[C@H](O)[C@@H](C)/C=C/C=C/C=C/C=C/C=C/C=C/C=C/[C@H](O[C@@H]2O[C@H](C)[C@@H](O)[C@H](N)[C@@H]2O)C[C@@H]2O[C@](O)(C[C@@H](O)C[C@@H](O)[C@H](O)CC[C@@H](O)C[C@@H](O)CC(=O)O[C@H]1C)C[C@H](O)[C@H]2C(=O)O` [AMPHOTERICIN B] returned an IC50 in test [1] of 0.91 µg/mL (≈ 0.985 µM).

As to `COC[C@H]1OC(=O)c2coc3c2[C@@]1(C)C1=C(C3=O)[C@@H]2CCC(=O)[C@@]2(C)C[C@H]1OC(C)=O` [WORTMANNIN], in test [2], 0.25 µg/mL (≈ 0.584 µM) corresponded to half-maximal inhibition (IC50) and the lowest concentration to inhibit growth (MIC) was 0.78 µg/mL (≈ 1.82 µM).

In test [1], `CCC(C)CC(C)/C=C(\C)[C@@H]1O[C@H](c2c(O)c([C@@]3(O)CCC(=O)C[C@H]3O)cn(C)c2=O)CC[C@H]1C` (stereo not given in full) displayed an IC50 of 35 µg/mL (≈ 71.5 µM). In addition, the result in test [3] and in test [4] was inactive.

Consider `CCC(C)CC(C)/C=C(\C)[C@@H]1O[C@H](c2c(O)c(-c3ccc(O)cc3)c[nH]c2=O)CC[C@H]1C` (stereo not given in full), for which the outcome in test [1], in test [3], in test [4], in test [5], in test [2] and in test [6] was inactive.

On to `CCC(C)CC(C)/C=C(\C)[C@@H]1O[C@H](c2c(O)c(-c3ccc(O)cc3)cn(C)c2=O)CC[C@H]1C` (stereo not given in full), for which the outcome in test [1], in test [3], in test [4], in test [5], in test [2] and in test [6] was inactive.

On to `CC[C@H](C)[C@H]1C(=O)O[C@H](C(C)C)C(=O)N(C)[C@@H](C(C)C)C(=O)O[C@H](C(C)C)C(=O)N(C)[C@@H](C(C)C)C(=O)O[C@H](C(C)C)C(=O)N1C` [ENNIATIN B1], for which the IC50 is 15 µg/mL (≈ 22.9 µM) in test [5], 2 µg/mL (≈ 3.06 µM) in test [2] and 9 µg/mL (≈ 13.8 µM) in test [6]. For the same compound, the MIC was determined as 6.25 µg/mL (≈ 9.56 µM) in test [2] and 25 µg/mL (≈ 38.2 µM) in test [6].

In the case of `CCC(C)CC(C)/C=C(\C)[C@@H]1O[C@H](c2c(O)c([C@@]3(O)CCC(OC)(OC)C[C@@H]3O)cn(C)c2=O)CC[C@H]1C` (stereo not given in full), the result in test [1], in test [3], in test [4], in test [5], in test [2] and in test [6] was inactive.

`O=C(O)c1cn(C2CC2)c2cc(N3CCNCC3)c(F)cc2c1=O` [CIPROFLOXACIN] had an MIC in test [5] of 0.63 µg/mL (≈ 1.9 µM).

For `CCC(C)CC(C)/C=C(\C)C1OC(c2c(O)c([C@]3(O)CCC(=O)C[C@@H]3O)cn(C)c2=O)CC[C@@H]1C` (stereo not given in full), the IC50 in test [1] was determined as 2 µg/mL (≈ 4.08 µM); in test [6] it was 35 µg/mL (≈ 71.5 µM). For the same compound, the result in test [7], in test [3] and in test [4] was inactive.

In general, IC50 refers to the point on the concentration scale where inhibition reaches its midpoint. As a reminder, the MIC is the lowest concentration that inhibits growth of the organism. Higher therefore signals a need for much substance.
